Two compounds from publication PMC5435566 (Nature chemical biology, 2017) can be followed below.

For one data set, the target named is T1, human LMPTP-A (Homo sapiens, UniProt P24666).
T1 sequence (P24666 1-158): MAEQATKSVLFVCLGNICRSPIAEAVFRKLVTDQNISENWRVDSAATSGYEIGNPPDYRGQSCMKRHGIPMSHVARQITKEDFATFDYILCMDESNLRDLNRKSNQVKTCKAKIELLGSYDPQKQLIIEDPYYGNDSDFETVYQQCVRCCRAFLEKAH
As to the kind of experiment: Isothermal titration calorimetry. The data set is classed as binding. The gist of the method: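 ITC was run at 23°C: 2 μl injections of 0.5 mM test compound into 50 μM human LMPTP-A, with or without 200 μM sodium orthovanadate to form the cysteine adduct. Tris runs used 10 mM Tris pH 7.5, 75 mM NaCl, 0.5 mM β-mercaptoethanol, 5% DMSO; parallel runs used phosphate buffer. Kd, ΔH and −TΔS were derived from the titrations.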
On the technique in general: In ITC the heat of successive injections is recorded.

A short description of the next data set: Solubility. It counts as physicochemical.
Data set [1] concerns human LMPTP-A mutants (Y49, Y131, Y132). As to the kind of experiment: Inhibition of LMPTP-A mutants, OMFP substrate. It counts as biochemical. Conditions: 0.4 mM OMFP, versus wild-type LMPTP-A. The procedure, abridged: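 Wild-type and mutant human LMPTP-A were assayed with 0.4 mM OMFP in 50 mM Bis-Tris pH 6.0, 1 mM DTT, 0.01% Triton X-100 at 37°C across test-compound concentrations. OMFP hydrolysis was monitored continuously by fluorescence (ex 485/em 525 nm) and reported as % activity, from 3 independent experiments.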

Data set [2] relates to insulin receptor (IR) tyrosine phosphorylation in HepG2 hepatocytes. Kind of data set: IR phosphorylation in HepG2 cells. The data set is classed as cell-based, human. Conditions: 10 μM compound overnight, 10 nM insulin 5 min. The procedure, abridged:
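HepG2 cells were grown in MEM with 10% FBS and pen/strep and confirmed mycoplasma-free. Cells were treated overnight with 10 μM test compound or DMSO in 0.1% FBS medium, then stimulated with 10 nM bovine insulin for 5 min at 37°C. Read-outs were anti-IRβ immunoprecipitation with pY1162/Y1163 Western blot (2 experiments) and pIRβ Y1150/Y1151 sandwich ELISA (5 experiments).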

Structures are written as SMILES.

By Kd is commonly meant the constant that tells how readily two partners part at equilibrium. As for `N#Cc1ccccc1-c1cc(NCCCN2CCCCC2)c2ccccc2n1` [Compd. 18], on human LMPTP-A (Tris buffer, no vanadate), binding was characterised by a dissociation constant (Kd) of 8 ± 2 µM and the “−TΔS” value is -6.4 ± 0.3 kcal/mol. At human LMPTP-A (phosphate buffer), binding was characterised by a dissociation constant (Kd) of 10 ± 2 µM and the “−TΔS” value was -5.6 ± 0.3 kcal/mol. In the data set “Solubility”, the solubility result was “highly soluble”. In data set [1], the “inhibition of LMPTP-A mutated at Y49 and Y132” value is listed as “substantially reduced”; the “inhibition of LMPTP-A mutated at Y131 alone or in combination with Y49 and Y132” value is recorded as “completely abolished”.
In the case of `c1ccc(-c2cc(SCCCN3CCCCC3)c3ccccc3n2)cc1` [Compd. 28], the “HepG2 IR phosphorylation after insulin stimulation” value in data set [2] is “had no effect”.
